Results: PubChem BioAssay
Unmarked numbers belong to inactive results. Activity calls are given as the source filed them.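 How the source made its calls, unless noted: active means fluorescence slope after compound addition differing from the mean of all screened samples at 99.7% confidence, in either direction; inactive means the rest.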

Molecular target: Alpha-2C adrenergic receptor (Homo sapiens) (UniProt P18825)
Test: modulators of alpha2C/GIRK thallium flux, primary screen, cell-based, HEK293 alpha2C/GIRK1/2 (AID 624);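 further: slope of fluorescence ratio to pre-addition baseline per second over 15 to 24 s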
Conditions: thallium flux BTC fluorescence, at 10 µM, actives lie on both sides

Sequence of Alpha-2C adrenergic receptor (Homo sapiens) (P18825 whole entry, looked up): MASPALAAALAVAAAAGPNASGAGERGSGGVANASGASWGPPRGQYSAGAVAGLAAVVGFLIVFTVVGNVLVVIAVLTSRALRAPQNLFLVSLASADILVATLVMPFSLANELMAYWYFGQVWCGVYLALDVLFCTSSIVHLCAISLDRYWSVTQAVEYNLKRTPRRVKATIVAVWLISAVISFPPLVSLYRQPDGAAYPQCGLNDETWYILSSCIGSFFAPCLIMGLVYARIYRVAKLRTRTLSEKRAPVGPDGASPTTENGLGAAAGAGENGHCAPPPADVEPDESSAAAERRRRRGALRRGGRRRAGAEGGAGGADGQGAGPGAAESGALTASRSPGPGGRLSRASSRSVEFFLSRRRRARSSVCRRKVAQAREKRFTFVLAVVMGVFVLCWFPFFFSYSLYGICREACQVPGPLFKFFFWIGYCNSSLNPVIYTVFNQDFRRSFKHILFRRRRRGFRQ

Q: Which slope does the source give for `Cc1nc(NS(=O)(=O)c2ccccc2)sc1NC(=O)OCCN(C)C` here?
A: 0.00439

Q: Which slope does the source give for `Cn1c(=O)n(CCc2ccccc2)c(=O)c2c1ncn2Cc1ccccc1` here?
A: 0.00833

Q: Which slope does the source give for `CC(C)OC(=O)c1nn2c(C(F)(F)F)cc(-c3ccc(Br)o3)nc2c1Br` here?
A: 0.00144

Q: Which slope does the source give for `CCCc1nn(C)c2c1C(c1cccnc1)C(C#N)=C(N)O2` (stereo not given) here?
A: 0.00487

Q: For `Cc1ccccc1NC(=O)NCCc1nc2ccccc2[nH]1`, which slope is on record?
A: 0.00493

Q: For `Nc1c(Br)cc2oc(-c3ccccc3)nc2c1Br`, which slope is on record?
A: 0.00567

Q: For `CCCc1[nH]nc2c1C(c1c(C)nn(-c3ccccc3)c1Cl)C(C#N)=C(N)O2` (stereo not given), which slope is on record?
A: 0.00594

Q: For `COC(=O)c1c(NC(=O)c2nn(C)cc2Cl)sc2c1CCCC2`, which slope is on record?
A: 0.00842

Q: For `Cc1cc(=O)oc(C)c1C(=O)Nc1cccc2nonc12`, which slope is on record?
A: 0.00487

Q: With `CC(C)c1nc(N2CCOCC2)c(C#N)c2c1CCC2` as the compound, how does the slope read?
A: 0.0055

Q: Which slope does the source give for `CCOC(=O)c1c(C)n(C)c2ccc(OC)c(NC(=O)CN3CCN(Cc4ccccc4)CC3)c12` here?
A: 0.00677

Q: With `CC(C)CC(NC(=O)OC(C)(C)C)C(=O)NCc1ccccc1` (stereo not given) as the compound, how does the slope read?
A: 0.00412

Q: For `O=c1[nH]nc2n1CCCCC2`, which slope is on record?
A: 0.00508

Q: Which slope does the source give for `Cc1ccc(N(CN2C(=O)NC(C)(C)C2=O)CN2C(=O)NC(C)(C)C2=O)cc1` here?
A: 0.00542

Q: For `CC1CN(C2CCN(S(=O)(=O)c3ccc4ccccc4c3)CC2)CC(C)O1` (stereo not given), which slope is on record?
A: 0.00656

Q: For `CC(C)(C)C1CCC2(CC1)C(C#N)=C(SCC(=O)Nc1ccccc1)NC(=O)C2C#N` (stereo not given), which slope is on record?
A: 0.0063

Q: For `CCOC(=O)c1cc2c(=O)n3cccc(C)c3nc2n(Cc2cccnc2)c1=N`, which slope is on record?
A: 0.00416

Q: Which slope does the source give for `OC(CNCCCN1CCCCC1)COc1ccccc1` (stereo not given) here?
A: 0.00429

Q: For `Cc1ccc(-c2ccccc2NC(=O)C2C3C=CC(C3)C2C(=O)O)o1` (stereo not given), which slope is on record?
A: 0.00466

Q: For `Cn1c(=O)c2c3c(sc2n2c(SCC(N)=O)nnc12)CC(C(C)(C)C)CC3` (stereo not given), which slope is on record?
A: 0.00521

Q: Which slope does the source give for `CCOc1cccc(-c2nn3c(-c4ccccn4)nnc3s2)c1` here?
A: 0.00726

Q: Which slope does the source give for `Cn1c(=O)n(C)c2cc(C(=O)c3ccccc3)ccc21` here?
A: 0.00503

Q: With `CCC(=O)OC1=C2C(=Nc3c(c(=O)n(C)c(=O)n3C)C2c2ccccc2)c2ccccc21` (stereo not given) as the compound, how does the slope read?
A: 0.00546

Q: Which slope does the source give for `Cc1ccsc1C1NC(=O)c2c(sc3c2CCCC3)N1` (stereo not given) here?
A: 0.00518

Q: Which slope does the source give for `CCCCc1ccc(NC(=O)CSC2=C(C#N)C(c3ccco3)C3=C(CCCC3=O)N2)cc1` (stereo not given) here?
A: 0.00706

Q: With `CCCCNc1nc2c(c(=O)n(C)c(=O)n2C)n1Cc1cccc(OC)c1` as the compound, how does the slope read?
A: 0.00373

Q: Which slope does the source give for `Cc1c(CCC#N)c(N2CCCCC2)n2c(nc3ccccc32)c1C#N` here?
A: 0.00724

Q: With `CN(C)C/C(Cl)=C(\Cl)c1ccccc1` as the compound, how does the slope read?
A: 0.00503

Q: Which slope does the source give for `CC(C)Cc1nc(N2CCCCC2)c(C#N)c2c1CCC2` here?
A: 0.006

Q: Which slope does the source give for `CCCCCc1nc2sc3c(c2c(=O)n1N)CCC3` here?
A: 0.00473

Q: Which slope does the source give for `CCOC(=O)Cn1c(SC)nc2sc3c(c2c1=O)CC(C)(C)OC3` here?
A: 0.00508

Q: Which slope does the source give for `Cc1ccc(SCc2nnc(N)s2)cc1` here?
A: 0.00821

Q: For `CC(C)Cc1nc(N2CCOCC2)c(C#N)c2c1CCC2`, which slope is on record?
A: 0.00512

Q: With `CCOc1ccc(Cn2c(O)cc(=O)[nH]c2=O)cc1` as the compound, how does the slope read?
A: 0.00555

Q: For `Cc1ccc(S(=O)(=O)NC(=O)NCc2ccc3c(c2)OCO3)cc1`, which slope is on record?
A: 0.00482

Q: For `CCCCn1c(-c2ccc(Cl)cc2)nc2c(=O)n(C)c(=O)[nH]c21`, which slope is on record?
A: 0.00511

Q: With `CCCCNC(=O)C(C#N)c1nc2ccccc2nc1N1CCN(Cc2ccc3c(c2)OCO3)CC1` (stereo not given) as the compound, how does the slope read?
A: 0.00451

Q: Which slope does the source give for `c1ccc(-c2nnc3sc(Cc4cccs4)nn23)cc1` here?
A: 0.00581

Q: With `CC(=O)C1=C(O)C(=O)N(c2cccc(C(=O)O)c2)C1c1ccc(F)cc1` (stereo not given) as the compound, how does the slope read?
A: 0.00665

Q: For `Cc1ccc(OCc2nnc(NC(=O)c3ccco3)s2)c(C)c1`, which slope is on record?
A: 0.00608

System: not listed separately
Test: inhibitors of larval lipid processing in zebrafish, primary screen, whole organism, PED6 fluorescence, gall bladder and intestine (AID 686;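 active means a full or partial loss of lipid-probe fluorescence in the fish gall bladder, intestine or both, judged by eye; inactive means no fluorescence loss, or compound toxic to the fish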;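 further: larvae 5 to 7 days old with five fish per well; signal comes from phospholipase A2 cleavage of quenched PED6 carried via bile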)
Conditions: Zebrafish larvae PED6 lipid processing, fluorescence scoring; screened at 20 µM (by protocol)
Method in brief: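 Incubation: overnight exposure of larvae to compound plus PED6 / Test system: live zebrafish larvae aged 5-7 days, whole organism / Amount: 5 larvae per well / Read-out basis: visual per-well fluorescence inhibition score / Signal: visual fluorescence microscopy scoring of gall bladder, gut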

Q: With `Cc1nc(NS(=O)(=O)c2ccccc2)sc1NC(=O)OCCN(C)C` as the compound, how does the outcome read?
A: inactive

Q: With `Cn1c(=O)n(CCc2ccccc2)c(=O)c2c1ncn2Cc1ccccc1` as the compound, how does the outcome read?
A: inactive

Q: For `CC(C)OC(=O)c1nn2c(C(F)(F)F)cc(-c3ccc(Br)o3)nc2c1Br`, which outcome is on record?
A: inactive

Q: With `CCCc1nn(C)c2c1C(c1cccnc1)C(C#N)=C(N)O2` (stereo not given) as the compound, how does the outcome read?
A: inactive

Q: Which outcome does the source give for `Cc1ccccc1NC(=O)NCCc1nc2ccccc2[nH]1` here?
A: inactive

Q: For `Nc1c(Br)cc2oc(-c3ccccc3)nc2c1Br`, which outcome is on record?
A: inactive

Q: For `CCCc1[nH]nc2c1C(c1c(C)nn(-c3ccccc3)c1Cl)C(C#N)=C(N)O2` (stereo not given), which outcome is on record?
A: inactive

Q: For `COC(=O)c1c(NC(=O)c2nn(C)cc2Cl)sc2c1CCCC2`, which outcome is on record?
A: inactive

Q: For `Cc1cc(=O)oc(C)c1C(=O)Nc1cccc2nonc12`, which outcome is on record?
A: inactive

Q: With `CC(C)c1nc(N2CCOCC2)c(C#N)c2c1CCC2` as the compound, how does the outcome read?
A: inactive; toxic

Q: Which outcome does the source give for `CCOC(=O)c1c(C)n(C)c2ccc(OC)c(NC(=O)CN3CCN(Cc4ccccc4)CC3)c12` here?
A: inactive

Q: Which outcome does the source give for `CC(C)CC(NC(=O)OC(C)(C)C)C(=O)NCc1ccccc1` (stereo not given) here?
A: inactive

Q: For `O=c1[nH]nc2n1CCCCC2`, which outcome is on record?
A: inactive

Q: Which outcome does the source give for `Cc1ccc(N(CN2C(=O)NC(C)(C)C2=O)CN2C(=O)NC(C)(C)C2=O)cc1` here?
A: inactive

Q: With `CC1CN(C2CCN(S(=O)(=O)c3ccc4ccccc4c3)CC2)CC(C)O1` (stereo not given) as the compound, how does the outcome read?
A: inactive

Q: With `CC(C)(C)C1CCC2(CC1)C(C#N)=C(SCC(=O)Nc1ccccc1)NC(=O)C2C#N` (stereo not given) as the compound, how does the outcome read?
A: inactive; toxic

Q: For `CCOC(=O)c1cc2c(=O)n3cccc(C)c3nc2n(Cc2cccnc2)c1=N`, which outcome is on record?
A: inactive

Q: With `OC(CNCCCN1CCCCC1)COc1ccccc1` (stereo not given) as the compound, how does the outcome read?
A: inactive

Q: With `Cc1ccc(-c2ccccc2NC(=O)C2C3C=CC(C3)C2C(=O)O)o1` (stereo not given) as the compound, how does the outcome read?
A: inactive

Q: Which outcome does the source give for `Cn1c(=O)c2c3c(sc2n2c(SCC(N)=O)nnc12)CC(C(C)(C)C)CC3` (stereo not given) here?
A: inactive

Q: For `CCOc1cccc(-c2nn3c(-c4ccccn4)nnc3s2)c1`, which outcome is on record?
A: inactive

Q: Which outcome does the source give for `Cn1c(=O)n(C)c2cc(C(=O)c3ccccc3)ccc21` here?
A: inactive

Q: Which outcome does the source give for `CCC(=O)OC1=C2C(=Nc3c(c(=O)n(C)c(=O)n3C)C2c2ccccc2)c2ccccc21` (stereo not given) here?
A: inactive

Q: For `Cc1ccsc1C1NC(=O)c2c(sc3c2CCCC3)N1` (stereo not given), which outcome is on record?
A: inactive

Q: Which outcome does the source give for `CCCCc1ccc(NC(=O)CSC2=C(C#N)C(c3ccco3)C3=C(CCCC3=O)N2)cc1` (stereo not given) here?
A: inactive

Q: Which outcome does the source give for `CCCCNc1nc2c(c(=O)n(C)c(=O)n2C)n1Cc1cccc(OC)c1` here?
A: active; weak signal in gallbladder and intestine

Q: With `Cc1c(CCC#N)c(N2CCCCC2)n2c(nc3ccccc32)c1C#N` as the compound, how does the outcome read?
A: inactive

Q: Which outcome does the source give for `CN(C)C/C(Cl)=C(\Cl)c1ccccc1` here?
A: inactive

Q: Which outcome does the source give for `CC(C)Cc1nc(N2CCCCC2)c(C#N)c2c1CCC2` here?
A: inactive; toxic

Q: With `CCCCCc1nc2sc3c(c2c(=O)n1N)CCC3` as the compound, how does the outcome read?
A: inactive

Q: Which outcome does the source give for `CCOC(=O)Cn1c(SC)nc2sc3c(c2c1=O)CC(C)(C)OC3` here?
A: inactive

Q: Which outcome does the source give for `Cc1ccc(SCc2nnc(N)s2)cc1` here?
A: inactive

Q: For `CC(C)Cc1nc(N2CCOCC2)c(C#N)c2c1CCC2`, which outcome is on record?
A: inactive; toxic

Q: For `CCOc1ccc(Cn2c(O)cc(=O)[nH]c2=O)cc1`, which outcome is on record?
A: inactive

Q: With `Cc1ccc(S(=O)(=O)NC(=O)NCc2ccc3c(c2)OCO3)cc1` as the compound, how does the outcome read?
A: inactive

Q: For `CCCCn1c(-c2ccc(Cl)cc2)nc2c(=O)n(C)c(=O)[nH]c21`, which outcome is on record?
A: inactive

Q: Which outcome does the source give for `CCCCNC(=O)C(C#N)c1nc2ccccc2nc1N1CCN(Cc2ccc3c(c2)OCO3)CC1` (stereo not given) here?
A: inactive

Q: With `c1ccc(-c2nnc3sc(Cc4cccs4)nn23)cc1` as the compound, how does the outcome read?
A: active; no signal in gallbladder only

Q: Which outcome does the source give for `CC(=O)C1=C(O)C(=O)N(c2cccc(C(=O)O)c2)C1c1ccc(F)cc1` (stereo not given) here?
A: inactive

Q: Which outcome does the source give for `Cc1ccc(OCc2nnc(NC(=O)c3ccco3)s2)c(C)c1` here?
A: inactive
